Experiment [1] addresses DNA gyrase subunit B (Staphylococcus aureus) (UniProt P0A0K8). The experiment in a line: Inhibition of Staphylococcus aureus DNA gyrase B assessed as residual activity at 1 uM preincubated for 10 mins followed by ATP addition measured after 30 mins by purine nucleoside phosphorylase enzyme coupled spectrophotometric method relative to control.
In experiment [2] the test system is Staphylococcus aureus. The experiment in a line: Inhibition of Staphylococcus aureus topoisomerase-4 assessed as residual activity at 1 uM preincubated for 10 mins followed by ATP addition measured after 30 mins by purine nucleoside phosphorylase enzyme coupled spectrophotometric method relative to control.
The test system of experiment [3] is Staphylococcus aureus. Description: Growth inhibition of Staphylococcus aureus ATCC 25923 at 50 uM after 24 hrs by broth microdilution method relative to control. In kind it is functional. Particulars: ATCC 25923, 24 h, read-out: GI. In general terms: Dilution methods test growth across graded concentrations, often in twofold steps.
In experiment [4] the test system is Enterococcus faecalis. Description: Growth inhibition of Enterococcus faecalis ATCC 29212 at 50 uM after 24 hrs by broth microdilution method relative to control. In kind it is functional. Particulars: ATCC 29212, 24 h, read-out: GI.
For experiment [5], the system named is Escherichia coli. Description: Growth inhibition of Escherichia coli ATCC 25922 at 50 uM after 24 hrs by broth microdilution method relative to control. In kind it is functional. The settings on record: ATCC 25922, 24 h, read-out: GI.
For the next experiment, the system named is Pseudomonas aeruginosa. Description: Growth inhibition of Pseudomonas aeruginosa ATCC 27853 at 50 uM after 24 hrs by broth microdilution method relative to control. In kind it is functional. The settings on record: ATCC 27853, 24 h, read-out: GI.
Experiment [6] concerns the target DNA gyrase subunit B (Escherichia coli, UniProt P0AES6). The experiment in a line: Inhibition of Escherichia coli DNA gyrase by supercoiling assay.
The target of experiment [7] is DNA gyrase subunit B (Staphylococcus aureus, UniProt P0A0K8). The experiment in a line: Inhibition of Staphylococcus aureus DNA gyrase B preincubated for 10 mins followed by ATP addition measured after 30 mins by purine nucleoside phosphorylase enzyme coupled spectrophotometric method.
Experiment [8] concerns Escherichia coli. The experiment in a line: Inhibition of Escherichia coli C-terminal His6-tagged topoisomerase-4 expressed in Escherichia coli BL21(DE3) assessed as residual activity at 1 uM preincubated for 10 mins followed by ATP addition measured after 30 mins by purine nucleoside phosphorylase enzyme coupled spectrophotometric method relative to control.
The test system of experiment [9] is Escherichia coli. The experiment in a line: Growth inhibition of tolC deficient Escherichia coli JW5503 at 50 uM after 24 hrs by broth microdilution method relative to control. In kind it is functional. Particulars: JW5503, 24 h, read-out: GI.
The subject of experiment [10] is Escherichia coli. Description: Growth inhibition of lpxC deficient Escherichia coli JD17464 at 50 uM after 24 hrs by broth microdilution method relative to control. In kind it is functional. The settings on record: JD17464, 24 h, read-out: GI.
Experiment [11] in a line: Inhibition of Staphylococcus aureus topoisomerase-4 assessed as residual activity preincubated for 10 mins followed by ATP addition measured after 30 mins by purine nucleoside phosphorylase enzyme coupled spectrophotometric method.
The nature of experiment [12]: Inhibition of Escherichia coli C-terminal His6-tagged topoisomerase-4 expressed in Escherichia coli BL21(DE3) preincubated for 10 mins followed by ATP addition measured after 30 mins by purine nucleoside phosphorylase enzyme coupled spectrophotometric method.
For experiment [13], the system named is Enterococcus faecalis. Description: Antibacterial activity against Enterococcus faecalis ATCC 29212 after 18 hrs by broth microdilution method. In kind it is functional. The settings on record: ATCC 29212, 18 h.
In experiment [14] the test system is Escherichia coli. The experiment in a line: Antibacterial activity against tolC deficient Escherichia coli JW5503 after 18 hrs by broth microdilution method. In kind it is functional. The settings on record: JW5503, 18 h.
For experiment [15], the system named is Staphylococcus aureus. Description: Antibacterial activity against Staphylococcus aureus ATCC 25923 after 18 hrs by broth microdilution method. In kind it is functional. Particulars: ATCC 25923, 18 h.
In experiment [16] the test system is Staphylococcus aureus. The experiment in a line: Antibacterial activity against Staphylococcus aureus. In kind it is functional.
A short description of experiment [17]: Inhibition of Escherichia coli topoisomerase-4.
Experiment [18] has as its system Enterococcus faecalis. The experiment in a line: Antibacterial activity against Enterococcus faecalis. In kind it is functional, organism-based.
The subject of a further experiment is HUVEC. The experiment in a line: Cytotoxicity against HUVEC assessed as reduction in cell proliferation after 72 hrs by MTS assay. In kind it is cell-based. The settings on record: Homo sapiens. The essentials:
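MTS assay in HUVEC grown in Eagle's MEM with 2 mM L-glutamine, penicillin/streptomycin and 10% FBS, at 37 °C under 5% CO2. Cells seeded at 2000 per well, attached for 24 h, then exposed to six compound concentrations (0.5% DMSO final) for 72 h. Reagent added for 3 h before reading A490. IC50 derived against DMSO-treated cells; triplicate wells, two repeats.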

The record followed here is ChEMBL document CHEMBL4152269, “New N-phenylpyrrolamide DNA gyrase B inhibitors: Optimization of efficacy and antibacterial activity” (Eur J Med Chem, 2018).

≈ marks a conversion by molar mass, not a printed value.

Chain of DNA gyrase subunit B (Staphylococcus aureus) (P0A0K8 2-644 limits assumed): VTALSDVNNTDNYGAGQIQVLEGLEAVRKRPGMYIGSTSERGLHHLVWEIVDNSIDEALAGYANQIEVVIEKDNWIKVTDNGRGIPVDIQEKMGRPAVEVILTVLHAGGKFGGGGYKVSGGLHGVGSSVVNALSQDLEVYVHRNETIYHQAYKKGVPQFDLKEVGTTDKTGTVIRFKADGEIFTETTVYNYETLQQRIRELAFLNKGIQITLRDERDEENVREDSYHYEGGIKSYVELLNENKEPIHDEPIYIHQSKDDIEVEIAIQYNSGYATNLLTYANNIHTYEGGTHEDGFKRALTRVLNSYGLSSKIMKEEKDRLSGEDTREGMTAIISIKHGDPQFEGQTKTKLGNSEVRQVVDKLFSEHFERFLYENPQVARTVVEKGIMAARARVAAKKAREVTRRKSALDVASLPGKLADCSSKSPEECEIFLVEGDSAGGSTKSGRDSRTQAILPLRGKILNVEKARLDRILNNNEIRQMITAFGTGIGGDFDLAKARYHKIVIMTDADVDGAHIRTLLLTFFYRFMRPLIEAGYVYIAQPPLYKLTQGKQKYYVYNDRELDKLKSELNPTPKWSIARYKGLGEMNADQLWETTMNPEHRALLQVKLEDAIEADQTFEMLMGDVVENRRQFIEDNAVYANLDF
Chain of DNA gyrase subunit B (Staphylococcus aureus, UniProt P0A0K8) (P0A0K8 whole entry): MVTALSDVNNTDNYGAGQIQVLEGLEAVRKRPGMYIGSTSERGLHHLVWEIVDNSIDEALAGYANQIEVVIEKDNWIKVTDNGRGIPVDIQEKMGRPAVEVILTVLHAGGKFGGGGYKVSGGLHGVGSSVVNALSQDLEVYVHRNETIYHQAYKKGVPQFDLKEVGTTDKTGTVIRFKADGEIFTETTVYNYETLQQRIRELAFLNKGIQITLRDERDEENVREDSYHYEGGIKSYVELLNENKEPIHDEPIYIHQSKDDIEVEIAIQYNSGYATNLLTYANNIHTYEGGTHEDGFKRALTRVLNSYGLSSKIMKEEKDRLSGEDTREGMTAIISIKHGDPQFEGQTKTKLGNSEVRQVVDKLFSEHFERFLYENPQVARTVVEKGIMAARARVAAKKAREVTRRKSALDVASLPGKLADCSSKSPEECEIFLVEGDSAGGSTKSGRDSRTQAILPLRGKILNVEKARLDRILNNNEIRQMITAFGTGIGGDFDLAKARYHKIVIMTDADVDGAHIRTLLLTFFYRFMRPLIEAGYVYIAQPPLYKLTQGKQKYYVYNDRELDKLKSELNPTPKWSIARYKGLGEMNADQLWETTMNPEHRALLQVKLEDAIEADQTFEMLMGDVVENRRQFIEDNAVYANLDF

The term IC50 denotes the point on the concentration scale where inhibition reaches its midpoint. Consider `CC(C)Oc1cc(NC(=O)c2cc(Br)c(Br)[nH]2)ccc1C(=O)NCC(=O)O`, for which the results for the Activity (in experiment [1]; in the experiment with Staphylococcus aureus [2]) were 85% and 96%, respectively. Also, the inhibition of growth at 50 µM was 13% with Staphylococcus aureus [3], 14% in the experiment with Enterococcus faecalis [4], 9% with Escherichia coli [5] and -8% in the experiment on Pseudomonas aeruginosa. Moreover, on DNA gyrase subunit B [6], the IC50 worked out at 400 nM.

In the case of `CC(C)Oc1cc(C(=O)N[C@@H](C)C(=O)O)ccc1NC(=O)c1cc(Br)c(Br)[nH]1`, the IC50 was found to be 5900 nM on DNA gyrase subunit B [7] and 370 nM at DNA gyrase subunit B [6]. Moreover, the Activity was found to be 78% in the experiment on Escherichia coli [8] and 98% in the experiment on Staphylococcus aureus [2]. The inhibition of growth at 50 µM with Staphylococcus aureus [3] was -18%; in the experiment with Enterococcus faecalis [4], 70%; in the experiment with Escherichia coli [5], 0%; in the experiment on Pseudomonas aeruginosa, 10%; with Escherichia coli [9], 6%; in the experiment on Escherichia coli [10], -15%.

On to `O=C(O)CNC(=O)c1ccc(NC(=O)c2cc(Br)c(Br)[nH]2)cc1OCc1ccccc1`, for which the Activity in experiment [1] stood at 79%; in the experiment on Escherichia coli [8], 100%. Besides, the IC50 in experiment [11] came out at 39000 nM; against DNA gyrase subunit B [6], 88 nM. Also, the inhibition of growth at 50 µM in the experiment on Staphylococcus aureus [3] is 19%; in the experiment with Enterococcus faecalis [4] it was 2%; with Escherichia coli [5], 10%; in the experiment on Pseudomonas aeruginosa, -2%.

For the compound `NCCOc1cc(C(=O)N[C@@H](Cc2ccccc2)C(=O)O)ccc1NC(=O)c1cc(Br)c(Br)[nH]1`, the Activity in [1] amounted to 89%; in the experiment with Escherichia coli [8] it was 96%; in the experiment with Staphylococcus aureus [2] it was 98%. For the same compound, the inhibition of growth at 50 µM with Staphylococcus aureus [3] is 20%; in the experiment on Enterococcus faecalis [4], 34%; in the experiment with Escherichia coli [5], 5%; in the experiment with Pseudomonas aeruginosa, 21%; in the experiment with Escherichia coli [9], -6%; in the experiment on Escherichia coli [10], 9%. In addition, at DNA gyrase subunit B [6], 370 nM corresponded to half-maximal inhibition (IC50).

A word on the MIC90: it is an inhibitory concentration at the 90% level, which refers to growth in some studies and to a panel of isolates in others. For `Cc1[nH]c(C(=O)Nc2ccc(C(=O)N[C@@H](C)C(=O)O)cc2OC(C)C)c(Cl)c1Cl`, the IC50 in [12] came to 450 nM; against DNA gyrase subunit B [7] it was 93 nM; in [11], 280 nM; against DNA gyrase subunit B [6], 38 nM. The inhibition of growth at 50 µM was -21% in the experiment with Staphylococcus aureus [3]; 100% in the experiment with Enterococcus faecalis [4]; 0% in the experiment on Escherichia coli [5]; 8% in the experiment with Pseudomonas aeruginosa; 97% in the experiment with Escherichia coli [9]; -10% in the experiment on Escherichia coli [10]. The results for the MIC90 against Enterococcus faecalis [13] and against Escherichia coli [14] were 3.13 µM (≈ 1.38 µg/mL) and 50 µM (≈ 22.1 µg/mL), respectively.

Take `COC(=O)[C@H](C)NC(=O)c1ccc(NC(=O)c2[nH]c(C)c(Cl)c2Cl)c(OCCN)c1`: the IC50 against DNA gyrase subunit B [7] stood at 390 nM; in experiment [11] it was 3700 nM; against DNA gyrase subunit B [6] it was 34 nM. For the same compound, the Activity in the experiment on Escherichia coli [8] was determined as 89%. The inhibition of growth at 50 µM with Staphylococcus aureus [3] is 82%; in the experiment with Enterococcus faecalis [4], 100%; in the experiment with Escherichia coli [5] it was 67%; with Pseudomonas aeruginosa, 35%; in the experiment on Escherichia coli [9], 100%; with Escherichia coli [10], 47%. Besides, the values for the MIC90 against Staphylococcus aureus [15], in the experiment with Enterococcus faecalis [13] and in the experiment with Escherichia coli [14] were 50 µM (≈ 22.9 µg/mL), 25 µM (≈ 11.4 µg/mL) and 25 µM (≈ 11.4 µg/mL), respectively.

The term MIC denotes the smallest concentration in the dilution series that meets the test's criterion for growth inhibition. A higher MIC goes with a less susceptible organism. One may read the Ki as the dissociation constant of the complex between target and ligand, obtained from inhibition or displacement. Lower therefore signals higher affinity. As for `CNc1cc(F)cc2c1[nH]c1nc(Oc3cnc(C)nc3)nc(N3C[C@H]4CCN[C@H]4C3)c12`, in the experiment with Staphylococcus aureus [16], the MIC turned out to be 0.06 µg/mL (≈ 0.138 µM). Moreover, the Ki in experiment [17] was less than 0.1 nM.

The compound `Cc1[nH]c(C(=O)Nc2ccc(C(=O)NCC(=O)O)cc2OC(C)C)c(Cl)c1Cl` registered an IC50 in experiment [12] of 11000 nM. In the experiment on Enterococcus faecalis [18], this compound had an MIC of 50 µM (≈ 21.4 µg/mL).

On to `COc1cc([C@@H]2c3cc4c(cc3[C@@H](O[C@@H]3O[C@@H]5CO[C@@H](C)O[C@H]5[C@H](O)[C@H]3O)[C@H]3COC(=O)[C@H]23)OCO4)cc(OC)c1O` [ETOPOSIDE], for which the IC50 with HUVEC stood at 5210 nM.
